From PubChem BioAssay
proCasp7 act: procaspase-7 activators, primary screen, counter-screen for procaspase-3 activator project, biochemical, absorbance, HTS, human; AID 463210, 2010; recombinant procaspase-7, Ac-DEVD-pNA absorbance 405 nm; D23A/D198A/D206A triple mutant, cannot self-cleave; scale: DMSO 0, 5 µM enzyme 100; actives 0.093% (n = 330,000); activation, % at 8.5 µM;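 active means percent activation above the screen-wide mean plus 3 SD, cut at about 25% in these data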
Target sequence (P55210 whole entry D23A/D198A/D206A): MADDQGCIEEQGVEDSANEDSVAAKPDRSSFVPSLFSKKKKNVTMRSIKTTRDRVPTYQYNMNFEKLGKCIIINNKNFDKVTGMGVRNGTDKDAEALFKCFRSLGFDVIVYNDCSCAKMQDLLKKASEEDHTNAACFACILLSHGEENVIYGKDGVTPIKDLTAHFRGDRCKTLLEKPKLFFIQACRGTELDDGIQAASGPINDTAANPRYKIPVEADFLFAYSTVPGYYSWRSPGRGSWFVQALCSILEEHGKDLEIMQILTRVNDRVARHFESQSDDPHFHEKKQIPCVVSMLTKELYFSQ
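System: Uncleavable procaspase-7 mutant enzyme; Amount: 2 µM procaspase-7 mutant as dispensed; Schedule: 1 h compound preincubation, 2 h substrate cleavage, 25 °C; Measured by: 405 nm absorbance of p-nitroaniline; Evaluation: percent activation from buffer-corrected 0–120 min absorbance change; Control set: low DMSO alone, high DMSO plus 5 µM PC-7.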
aDG glyco act: activators of alpha-DG glycosylation, primary screen, uHTS, Pro5-aDG cells, AlphaScreen; AID 624168, 2012; activation, % at 10 µM; actives 0.22% (n = 360,000); alpha-DG glycosylation AlphaScreen (IIH6); 0% Pro5, 100% B10-LARGE cell signal;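 active means activation of at least 8% versus controls, or a plate z-score of at least 8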;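 further: Pro5 are CHO cells carrying HIG-tagged alpha-DG that lacks glycosylation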
NR3A LBD binder: binders of NR3A ligand-binding domain, primary screen, biophysical, differential scanning fluorimetry, uHTS; NR3A LBD differential scanning fluorimetry, Tm shift; 0% = protein alone, 100% = glycine-bound protein; Tm shift relative to glycine control, % at 25 µM; actives 2.5% (n = 340,000);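 active means melting temperature shift of at least 10% of the positive control shift, at one fixed dose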
MPTP block: mitochondrial permeability transition pore inhibitors, primary screen, biochemical, isolated mouse mitochondria, absorbance; Ca2+ swelling absorbance, 30 min; inhibition, % at 10 µM; actives 1.4% (n = 360,000);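 active means inhibition of 50% or more, scaled per plate between neutral and stimulator controls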;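 further: 0% = DMSO wells given calcium and 100% = 1 mM EGTA wells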
proCasp3 act: activators of human procaspase-3 D3A mutant, primary screen, biochemical, absorbance, PC-3 D3A mutant, single concentration. AID 463141, 2010. actives 0.11% (n = 330,000). Caspase-3 (Homo sapiens), P42574. activation, % at 8.5 µM. recombinant procaspase-3 D3A, Ac-DEVD-pNA absorbance 405 nm;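 active means activation above the mean of all tested compounds plus 3 SD, cut at about 21% in these data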;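 further: 0% = DMSO alone and 100% = DMSO wells spiked with extra 5 µM PC-3 D3A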
Target sequence (P42574 whole entry D9A/D28A/D175A): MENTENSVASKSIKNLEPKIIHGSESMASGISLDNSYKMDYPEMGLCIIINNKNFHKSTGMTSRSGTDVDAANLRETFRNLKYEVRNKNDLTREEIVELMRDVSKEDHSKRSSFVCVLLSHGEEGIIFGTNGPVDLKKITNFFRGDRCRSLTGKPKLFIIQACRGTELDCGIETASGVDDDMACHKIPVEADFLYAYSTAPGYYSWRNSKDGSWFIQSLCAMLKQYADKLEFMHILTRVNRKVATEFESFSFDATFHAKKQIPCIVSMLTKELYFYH
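Assay system: Procaspase-3 D3A mutant, all three cleavage aspartates alanine. Buffer or medium: Zinc-free HEPES saline buffer with Triton X-100. Times: 1 h compound preincubation, 2 h substrate hydrolysis at 25 °C. Measured by: 405 nm absorbance of p-nitroaniline, reads at 0 and 120 min. Read-out basis: percent activation relative to control range. Replicates: singlicate.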
Active calls of the source: *; x = no result shown. An excerpt weighted towards active compounds, which were near 3.7% of everything screened.

SMILES	proCasp7 act	aDG glyco act	NR3A LBD binder	MPTP block	proCasp3 act
Cc1cc(Cl)c(OCCOCCN2CCC(C)CC2)c(Br)c1	-1	1	17*	12	0
O=C(CSc1ccc(F)cc1)Nc1cccc(S(=O)(=O)N2CCOCC2)c1	7	0	-2	0	-5
CCOc1ccccc1OCCCCOc1ccccc1F	1	0	25*	1	10
Cc1c(C#N)c(N)nc2c3c(sc12)NC(=O)CC3c1ccc(Cl)cc1 (configuration not stated)	12	0	14*	3	-2
O=C(CSc1ccccn1)NC1CCCc2c1cnn2-c1ccccc1F (configuration not stated)	x	1	x	0	x
O=C(CN1C(=O)NC(Cc2c[nH]c3ccccc23)C1=O)Nc1cccc(S(=O)(=O)N2CCCCCC2)c1 (configuration not stated)	3	0	16*	-1	-5
O=c1cc(CN2CCCCC2)c2ccccc2o1	x	0	x	0	x
CCC(=O)Nc1cc2c3c(c1)CCN3C(=O)CC2	-2	0	11*	-1	5
CCN1C2=NCCCN2c2ccccc21	-3	0	11*	0	0
CCOc1ccc2nc(NC(=O)c3ccc(OCC4CCCO4)cc3)sc2c1 (configuration not stated)	3	7	20*	-2	0
CCOC(=O)C(=O)NC12CC3CC(CC(C3)C1)C2	2	0	11*	6	8
O=C(CSc1n[nH]c(-c2ccccc2)n1)c1ccc(O)c(O)c1	9	0	12*	2	-2
CN(C)Cc1c(C(=O)N/N=C/c2ccncc2)nnn1-c1nonc1N	0	0	0	0	13
Fc1ccc(Nc2nc(-c3ccncc3)cs2)cc1	-8	0	6	0	-5
CN(C)c1ccc(/C=C(\C#N)C(=O)OCC(=O)N(C)C2CCS(=O)(=O)C2)cc1 (configuration not stated)	-17	0	1	2	-15
O=C(O)CSc1cc(NS(=O)(=O)c2cccc([N+](=O)[O-])c2)c2ccccc2c1O	x	2.6*	-8	21	x
O=C(COC(=O)CNC(=O)c1ccccc1)NC(=O)NC1CCCCC1	-4	0	1	0	8
O=C(NNc1ncnc2sccc12)c1ccc(Cl)cc1	5	0	1	32	2
S=c1nc[nH]c2c1[nH]c1ccc(Cl)cc12	-4	0	33*	5	0
N#CCn1cc(/C=N/NC(=O)c2cc3c(ccc4ccccc43)o2)c2ccccc21	22	0	25*	1	10
Cc1ccc(S(C)(=O)=O)cc1C(=O)Nc1ccc(S(=O)(=O)Nc2nccs2)cc1	3	0	-2	0	1
O=C(CN1CCN(S(=O)(=O)c2ccc(Br)s2)CC1)NCC1CCCCC1	x	0	x	0	x
COC(=O)Cn1c(=NC(=O)c2ccc(S(=O)(=O)N3CCc4ccccc4C3)cc2)sc2cc(OC)ccc21	7	0	-1	-1	6
O=[N+]([O-])c1ccc2nc(C3CCCCC3)[nH]c2c1	-7	0	-2	14	-5
Nc1nc(Cl)nc2ccc(Br)cc12	-2	0	-1	4	15
SMILES	proCasp7 act	aDG glyco act	NR3A LBD binder	MPTP block	proCasp3 act
CC(C)c1ccc(NC(=O)c2cc(S(=O)(=O)NCC3COc4ccccc4O3)ccc2F)cc1 (configuration not stated)	-2	1	19*	28	7
O=C(Nc1ccc(Br)cc1)c1cccc(S(=O)(=O)Nc2ccccn2)c1	1	0	7	0	1
O=C(Nc1ccc(-c2nc3cccnc3s2)cc1)c1ccc(Br)o1	x	0	20*	0	x
O=c1oc2ccccc2nc1/C=C(\O)c1ccccc1	-23	1	1	2	-32
CS(=O)(=O)C1=NSC2=NC(=O)/C(=C\c3ccc(-c4ccccc4)o3)C(=N)N21	5	x	x	x	-10
C/C(=N\N1CCN(C2c3ccccc3-c3ccccc32)CC1)c1ccncc1	4	0	15*	1	-4
CCO[C@@H]1OC(C(N)=O)=C[C@H](c2cn(C(C)=O)c3ccccc23)[C@H]1CCCO	-8	0	-1	-1	9
Cc1ccc(N2CCC3CC2c2cc(-c4ccc(C(F)(F)F)cc4)ccc23)cc1 (configuration not stated)	x	0	x	0	x
CCN1C(=C(C#N)C#N)C=Cc2cc(C)ccc21	13	0	1	-1	0
COc1ccc(OC)c(S(=O)(=O)Nc2ccc(C(C)=O)cc2)c1	-12	0	11*	0	0
C[C@H](CO)N1C[C@H](C)[C@@H](CN(C)S(=O)(=O)c2ccccc2)Oc2ccc(NC(=O)Nc3ccc(C(F)(F)F)cc3)cc2C1=O	-6	0	23*	1	2
CCOc1ccc(S(=O)(=O)Nc2cc(SCC(=O)O)c(O)c3ccccc23)cc1	x	3.9*	-8	0	x
O=C(Nc1cccnc1)c1cccc(-c2cc3ccccc3oc2=O)c1	-1	0	4	2	-4
CCCCCCCCN1C(=O)[C@H](CC(=O)NCC23CC4CC(CC(C4)C2)C3)C[C@@]2(C(=O)OCC)CCC=C12	x	0	x	1	x
NC(=O)c1ccc(NC(=O)c2cnc3ccccc3n2)cc1	9	0	16*	1	-7
Cc1cccc(CSc2ccc(S(=O)(=O)N3CCCC3)cn2)c1	-11	1	0	-1	-7
CN1[C@@H](COCc2ccccc2)C=CS1(=O)=O	x	0	x	-2	x
Nc1ccc(C(=O)N/N=C/c2ccc(N3CCOCC3)s2)cc1	-13	0	11*	-1	-1
O=C1N(Cc2ccccc2)c2ccccc2OC1(F)F	x	0	x	1	x
CC(=O)Nc1ccc(S(=O)(=O)Nc2ccccc2C(=O)N2CCCC2)cc1	1	0	-1	-1	9
